Reference: ChEMBL document CHEMBL4229344 (Eur J Med Chem, 2018)
The source made the active and inactive calls. The calls are words filed in the database; no cut-off is given here.

Columns and labels:
[1] = target: Dual specificity mitogen-activated protein kinase kinase 6 (Homo sapiens) (UniProt P52564); assay: Binding affinity to wild-type human partial length MEK6 (K36 to D334 residues) expressed in bacterial expression system assessed as residual binding level at 1 uM by Kinomescan method relative to control
Chain of Dual specificity mitogen-activated protein kinase kinase 6 (Homo sapiens) (P52564 whole entry, the tested form may be a part): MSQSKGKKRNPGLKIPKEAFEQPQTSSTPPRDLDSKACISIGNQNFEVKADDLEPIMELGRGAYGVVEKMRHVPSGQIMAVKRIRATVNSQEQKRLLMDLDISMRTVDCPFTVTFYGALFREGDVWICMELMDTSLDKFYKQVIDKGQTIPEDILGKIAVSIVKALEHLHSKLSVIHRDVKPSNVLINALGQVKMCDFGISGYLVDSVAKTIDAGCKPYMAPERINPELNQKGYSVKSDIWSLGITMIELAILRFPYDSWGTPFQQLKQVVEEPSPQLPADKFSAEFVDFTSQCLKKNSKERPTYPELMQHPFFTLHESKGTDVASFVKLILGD

[2] = AUC (0 to t) in Sprague-Dawley rat at 1 mg/kg, iv; format: ADME, organism-based; conditions: in vivo
How it was run: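 Male Sprague-Dawley rats (6–8 weeks) fasted overnight, dosed IV or orally; compound dissolved in 5% DMSO/40% PEG400/55% saline (dosing solution 1 mg/mL). Blood (~0.2 mL) from jugular vein into heparin; IV sampling 1 min–8 h, oral 5 min–24 h. Plasma separated by centrifugation at 2–8 °C, stored at −80 °C until analysis.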

[3] = target: Peripheral plasma membrane protein CASK (Homo sapiens) (UniProt O14936); assay: Binding affinity to wild-type human partial length CASK (M1 to H315 residues) expressed in mammalian expression system assessed as residual binding level at 1 uM by Kinomescan method relative to control
How it was run: (§1)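 Kinome-wide competition binding screen against a panel of 468 purified kinases/mutants, with the test compound at a single concentration of 1 μM. Read-out is the relative binding activity of each kinase in the presence of compound.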

EOL1 = assay: Antiproliferative activity against human EOL-1 cells after 72 hrs by CellTiter-Glo or CCK-8 assay; format: functional; conditions: EOL1, 72 h
How it was run: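 Cells in RPMI 1640 with 10% FBS at 37 °C, 5% CO2, seeded at 1–3 × 10^4 cells/mL with serial compound dilutions for 72 h. Viability read by CellTiter-Glo luminescence or CCK-8 absorbance (450/655 nm), normalized to DMSO control.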

[4] = tested on: Receptor-type tyrosine-protein kinase FLT3 (Homo sapiens), P36888 [UNDEFINED MUTATION]; assay: Binding affinity to human partial length FLT3 ITD/D835V double mutant expressed in bacterial expression system assessed as residual binding level at 1 uM by Kinomescan method relative to control
How it was run: (§2)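 Kinome-wide single-concentration binding screen (KINOMEscan) at 1 μM against a panel of 468 purified kinases and mutants. Read-out is relative binding of each kinase compared with control. Selectivity across the panel was summarised as an S(10) score.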

[5] = target: Serine/threonine-protein kinase Nek3 (Homo sapiens) (UniProt P51956); assay: Binding affinity to wild-type human full length NEK3 (M1 to R506 residues) expressed in mammalian expression system assessed as residual binding level at 1 uM by Kinomescan method relative to control
Chain of Serine/threonine-protein kinase Nek3 (Homo sapiens) (P51956 whole entry, the tested form may be a part): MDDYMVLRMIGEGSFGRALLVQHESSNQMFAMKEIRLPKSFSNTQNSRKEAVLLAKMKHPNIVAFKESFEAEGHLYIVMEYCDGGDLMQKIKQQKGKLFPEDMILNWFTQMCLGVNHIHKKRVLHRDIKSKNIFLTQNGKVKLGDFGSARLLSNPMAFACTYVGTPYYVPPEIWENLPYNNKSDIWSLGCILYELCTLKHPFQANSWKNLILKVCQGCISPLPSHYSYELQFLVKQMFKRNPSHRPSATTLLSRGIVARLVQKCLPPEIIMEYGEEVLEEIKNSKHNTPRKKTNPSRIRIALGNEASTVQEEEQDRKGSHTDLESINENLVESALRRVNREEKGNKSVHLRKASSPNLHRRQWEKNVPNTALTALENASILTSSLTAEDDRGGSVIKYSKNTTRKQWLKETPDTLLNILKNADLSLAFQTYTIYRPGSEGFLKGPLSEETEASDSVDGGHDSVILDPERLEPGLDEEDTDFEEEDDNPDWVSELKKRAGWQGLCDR
How it was run: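 KINOMEscan competition binding against 468 purified kinases/mutants, test compound at 1 µM; residual binding relative to control.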

[6] = tested on: Receptor-type tyrosine-protein kinase FLT3 (Homo sapiens), P36888 [K663Q]; assay: Binding affinity to human partial length FLT3 K663Q mutant (V592 to Y969 residues) expressed in bacterial expression system assessed as residual binding level at 1 uM by Kinomescan method relative to control; how it was run: as §2
[7] = target: Serine/threonine-protein kinase MARK1 (Homo sapiens) (UniProt Q9P0L2); assay: Binding affinity to wild-type human partial length MARK1 (Q30 to T341 residues) expressed in bacterial expression system assessed as residual binding level at 1 uM by Kinomescan method relative to control
Chain of Serine/threonine-protein kinase MARK1 (Homo sapiens) (Q9P0L2 whole entry, looked up, the tested form may be a part): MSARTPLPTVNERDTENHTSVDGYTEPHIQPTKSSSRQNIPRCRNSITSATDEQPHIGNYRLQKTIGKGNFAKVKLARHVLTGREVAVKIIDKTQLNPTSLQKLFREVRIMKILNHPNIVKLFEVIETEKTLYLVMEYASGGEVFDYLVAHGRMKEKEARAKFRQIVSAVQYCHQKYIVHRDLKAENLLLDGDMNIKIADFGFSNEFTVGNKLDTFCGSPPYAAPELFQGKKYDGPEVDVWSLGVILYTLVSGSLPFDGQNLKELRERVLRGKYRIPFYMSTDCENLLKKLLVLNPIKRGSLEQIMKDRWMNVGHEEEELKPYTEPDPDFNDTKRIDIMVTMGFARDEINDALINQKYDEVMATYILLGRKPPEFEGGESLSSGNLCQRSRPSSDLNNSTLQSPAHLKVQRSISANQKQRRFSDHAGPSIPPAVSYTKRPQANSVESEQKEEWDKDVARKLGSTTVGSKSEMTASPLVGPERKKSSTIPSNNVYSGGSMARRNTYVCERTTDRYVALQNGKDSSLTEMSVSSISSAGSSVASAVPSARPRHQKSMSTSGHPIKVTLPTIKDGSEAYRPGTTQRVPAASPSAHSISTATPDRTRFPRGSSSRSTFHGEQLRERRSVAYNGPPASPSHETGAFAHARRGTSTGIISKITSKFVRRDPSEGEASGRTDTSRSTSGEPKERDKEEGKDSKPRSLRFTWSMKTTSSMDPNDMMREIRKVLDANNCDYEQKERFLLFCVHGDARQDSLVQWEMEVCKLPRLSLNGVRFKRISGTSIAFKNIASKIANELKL

[8] = target: BMP-2-inducible protein kinase (Homo sapiens) (UniProt Q9NSY1); assay: Binding affinity to wild-type human partial length BIKE (S34 to N329 residues) expressed in bacterial expression system assessed as residual binding level at 1 uM by Kinomescan method relative to control
Chain of BMP-2-inducible protein kinase (Homo sapiens) (Q9NSY1 whole entry, looked up, the tested form may be a part): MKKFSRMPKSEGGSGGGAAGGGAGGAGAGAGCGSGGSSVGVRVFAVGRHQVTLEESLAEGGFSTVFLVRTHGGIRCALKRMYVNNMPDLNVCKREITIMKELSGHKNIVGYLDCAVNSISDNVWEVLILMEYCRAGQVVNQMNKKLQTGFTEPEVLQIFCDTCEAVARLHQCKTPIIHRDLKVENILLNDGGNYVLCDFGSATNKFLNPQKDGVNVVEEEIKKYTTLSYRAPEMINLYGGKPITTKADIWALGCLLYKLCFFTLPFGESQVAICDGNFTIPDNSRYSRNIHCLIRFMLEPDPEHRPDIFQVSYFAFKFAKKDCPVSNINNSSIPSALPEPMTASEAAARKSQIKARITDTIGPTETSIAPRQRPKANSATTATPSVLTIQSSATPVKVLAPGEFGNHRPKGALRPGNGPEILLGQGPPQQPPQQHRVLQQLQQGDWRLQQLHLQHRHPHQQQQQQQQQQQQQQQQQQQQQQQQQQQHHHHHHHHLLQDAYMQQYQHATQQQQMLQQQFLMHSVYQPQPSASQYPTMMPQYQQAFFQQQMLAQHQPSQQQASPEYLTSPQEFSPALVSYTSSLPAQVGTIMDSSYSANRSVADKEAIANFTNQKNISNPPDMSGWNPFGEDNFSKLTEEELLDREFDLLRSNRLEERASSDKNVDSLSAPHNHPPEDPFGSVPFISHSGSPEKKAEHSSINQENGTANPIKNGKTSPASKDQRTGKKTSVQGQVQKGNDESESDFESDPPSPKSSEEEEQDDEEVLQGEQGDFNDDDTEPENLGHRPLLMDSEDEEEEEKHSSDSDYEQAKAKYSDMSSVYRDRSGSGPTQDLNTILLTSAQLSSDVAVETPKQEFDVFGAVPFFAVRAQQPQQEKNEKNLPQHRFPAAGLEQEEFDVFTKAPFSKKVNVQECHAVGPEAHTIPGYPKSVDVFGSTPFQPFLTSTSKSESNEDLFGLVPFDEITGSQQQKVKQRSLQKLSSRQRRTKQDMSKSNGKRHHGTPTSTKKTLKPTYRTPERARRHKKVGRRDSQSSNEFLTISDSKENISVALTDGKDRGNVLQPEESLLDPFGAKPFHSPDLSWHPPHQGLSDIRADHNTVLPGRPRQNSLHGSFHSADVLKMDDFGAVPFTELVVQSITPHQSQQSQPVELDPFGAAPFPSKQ
How it was run: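 Single-concentration KINOMEscan (DiscoverX) binding screen at 1 μM against a panel of 468 purified kinases and mutants. The read-out is binding relative to control.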

[9] = target: Calcium/calmodulin-dependent protein kinase kinase 2 (Homo sapiens) (UniProt Q96RR4); assay: Binding affinity to wild-type human partial length CAMKK2 (D65 to V471 residues) expressed in bacterial expression system assessed as residual binding level at 1 uM by Kinomescan method relative to control; how it was run: as §1
Rattus norvegicus = assay: Apparent volume of distribution in Sprague-Dawley rat at 10 mg/kg, po; format: ADME, organism-based; conditions: in vivo
[10] = target: MAP kinase-activated protein kinase 5 (Homo sapiens) (UniProt Q8IW41); assay: Binding affinity to wild-type human partial length MAPKAPK5 (M1 to D322 residues) expressed in mammalian expression system assessed as residual binding level at 1 uM by Kinomescan method relative to control
[11] = tested on: Mast/stem cell growth factor receptor Kit (Homo sapiens), P10721 [V559D,T670I]; assay: Binding affinity to human partial length KIT V559D/T670I double mutant (Y545 to D952 residues) expressed in bacterial expression system assessed as residual binding level at 1 uM by Kinomescan method relative to control; how it was run: as §2
Chain of Mast/stem cell growth factor receptor Kit (Homo sapiens), P10721 [V559D,T670I] (P10721 whole entry V559D/T670I, the tested form may be a part): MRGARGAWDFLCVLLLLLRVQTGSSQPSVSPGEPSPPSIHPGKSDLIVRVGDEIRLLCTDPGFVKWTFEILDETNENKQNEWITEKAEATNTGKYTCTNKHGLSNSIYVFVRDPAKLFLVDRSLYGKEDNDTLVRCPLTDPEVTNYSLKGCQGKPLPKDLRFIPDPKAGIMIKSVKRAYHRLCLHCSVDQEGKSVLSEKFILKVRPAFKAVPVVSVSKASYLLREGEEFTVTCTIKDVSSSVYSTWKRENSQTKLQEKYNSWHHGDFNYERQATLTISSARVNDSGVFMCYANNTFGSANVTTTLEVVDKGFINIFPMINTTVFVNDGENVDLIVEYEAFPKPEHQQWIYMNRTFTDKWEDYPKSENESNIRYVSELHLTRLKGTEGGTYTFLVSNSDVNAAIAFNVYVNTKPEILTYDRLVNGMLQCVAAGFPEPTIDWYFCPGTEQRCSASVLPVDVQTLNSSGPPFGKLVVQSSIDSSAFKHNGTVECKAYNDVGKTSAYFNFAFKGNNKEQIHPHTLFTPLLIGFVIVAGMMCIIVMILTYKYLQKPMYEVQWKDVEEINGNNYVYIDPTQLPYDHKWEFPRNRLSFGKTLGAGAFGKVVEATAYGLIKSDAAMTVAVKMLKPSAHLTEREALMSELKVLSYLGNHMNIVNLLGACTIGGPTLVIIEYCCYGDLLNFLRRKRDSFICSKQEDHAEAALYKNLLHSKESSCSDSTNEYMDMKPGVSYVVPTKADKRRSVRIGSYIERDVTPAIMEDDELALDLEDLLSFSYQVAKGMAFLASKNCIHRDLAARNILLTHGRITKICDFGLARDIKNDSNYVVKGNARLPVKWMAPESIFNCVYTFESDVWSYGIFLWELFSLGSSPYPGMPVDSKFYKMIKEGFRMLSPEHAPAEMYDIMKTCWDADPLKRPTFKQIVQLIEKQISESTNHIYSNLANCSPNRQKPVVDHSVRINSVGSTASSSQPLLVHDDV

NCI-H1703 = assay: Induction of apoptosis in human NCI-H1703 cells assessed as cleaved PARP expression level at 0.3 to 10 uM after 72 hrs by Western blot analysis; format: functional, cell-based
How it was run: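 Cells exposed to compound or DMSO for the stated periods, then lysed and immunoblotted for PARP and caspase-3 cleavage, with β-actin as loading control. NCI-H1703 stimulation used PDGF AA at 100 ng/mL.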

[12] = target: Serine/threonine-protein kinase BRSK1 (Homo sapiens) (UniProt Q8TDC3); assay: Binding affinity to wild-type human partial length BRSK1 (M1 to E754 residues) expressed in bacterial expression system assessed as residual binding level at 1 uM by Kinomescan method relative to control
[13] = target: Ephrin type-B receptor 4 (Homo sapiens) (UniProt P54760); assay: Binding affinity to wild-type human partial length EPHB4 (H585 to G892 residues) expressed in bacterial expression system assessed as residual binding level at 1 uM by Kinomescan method relative to control
[14] = target: Serine/threonine-protein kinase PAK 5 (Homo sapiens) (UniProt Q9P286); assay: Binding affinity to wild-type human partial length PAK7 (Y400 to H719 residues) expressed in bacterial expression system assessed as residual binding level at 1 uM by Kinomescan method relative to control
How it was run: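 KINOMEscan competition binding against a panel of 468 purified kinases/mutants, compound tested at 1 μM; readout is relative binding activity versus control.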

[15] = target: Platelet-derived growth factor receptor alpha (Homo sapiens, UniProt P16234); assay: Inhibition of PDGF-induced PDGFRalpha autophosphorylation at Y754 residue in human NCI-H1703 cells after 2 hrs in presence of PDGF-AA by Western blot analysis; format: cell-based
[16] = tested on: Phosphatidylinositol 4,5-bisphosphate 3-kinase catalytic subunit alpha isoform (Homo sapiens), P42336 [H1047Y]; assay: Binding affinity to human partial length PIK3CA H1047Y mutant (R108 to N1068 residues) expressed in mammalian expression system assessed as residual binding level at 1 uM by Kinomescan method relative to control; how it was run: as §2
Chain of Phosphatidylinositol 4,5-bisphosphate 3-kinase catalytic subunit alpha isoform (Homo sapiens), P42336 [H1047Y] (P42336 whole entry H1047Y, the tested form may be a part, canonical isoform): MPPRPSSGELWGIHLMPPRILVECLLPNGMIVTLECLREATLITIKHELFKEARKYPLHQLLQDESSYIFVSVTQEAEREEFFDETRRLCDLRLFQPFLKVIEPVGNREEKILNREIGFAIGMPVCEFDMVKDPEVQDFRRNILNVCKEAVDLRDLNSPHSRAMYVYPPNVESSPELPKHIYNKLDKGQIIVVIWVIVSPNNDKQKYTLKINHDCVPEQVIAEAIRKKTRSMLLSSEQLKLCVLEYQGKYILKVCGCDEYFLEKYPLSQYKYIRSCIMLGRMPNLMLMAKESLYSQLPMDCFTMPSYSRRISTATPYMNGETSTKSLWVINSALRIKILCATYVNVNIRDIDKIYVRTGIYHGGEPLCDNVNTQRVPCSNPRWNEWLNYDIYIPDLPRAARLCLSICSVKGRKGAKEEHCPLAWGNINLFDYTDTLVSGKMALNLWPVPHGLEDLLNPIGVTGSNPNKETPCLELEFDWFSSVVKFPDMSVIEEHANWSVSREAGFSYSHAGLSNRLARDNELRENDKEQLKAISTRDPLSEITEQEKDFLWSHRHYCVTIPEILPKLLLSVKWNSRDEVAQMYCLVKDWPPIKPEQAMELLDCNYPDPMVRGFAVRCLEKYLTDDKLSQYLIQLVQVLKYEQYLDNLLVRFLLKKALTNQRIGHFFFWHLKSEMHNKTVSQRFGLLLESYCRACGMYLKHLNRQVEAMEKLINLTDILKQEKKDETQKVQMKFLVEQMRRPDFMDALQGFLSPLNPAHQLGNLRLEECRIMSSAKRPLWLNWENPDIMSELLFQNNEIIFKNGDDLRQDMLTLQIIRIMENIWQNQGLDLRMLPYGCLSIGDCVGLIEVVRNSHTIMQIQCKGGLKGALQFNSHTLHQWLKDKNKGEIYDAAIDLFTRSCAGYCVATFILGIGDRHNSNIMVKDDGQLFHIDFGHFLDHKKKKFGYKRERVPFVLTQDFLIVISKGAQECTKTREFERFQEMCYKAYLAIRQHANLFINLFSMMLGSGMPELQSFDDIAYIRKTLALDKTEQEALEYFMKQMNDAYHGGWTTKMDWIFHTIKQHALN

[17] = target: Mitogen-activated protein kinase kinase kinase 11 (Homo sapiens) (UniProt Q16584); assay: Binding affinity to wild-type human partial length MLK3 (I77 to W399 residues) expressed in bacterial expression system assessed as residual binding level at 1 uM by Kinomescan method relative to control

Which Activity [1] does the source give for Cc1ccc(NC(=O)c2ccc(CN(CCN(C)C)C(=O)c3cccnc3)cc2)cc1Nc1nccc(-c2cccnc2)n1 here?
Its Activity is 100%.

And the AUC(0-t) [2]?
The AUC(0-t) was 0.528 µg·h/mL.

What about the Activity [3] of the same molecule?
Its Activity is 87%.

And the GI50 (EOL1)?
Its GI50 is under 1 nM.

What about the Activity [4] of the same molecule?
Its Activity is 98%.

And the Activity [5]?
The Activity was 73%.

What about the Activity [6] of the same molecule?
The Activity was 93%.

And the Activity [7]?
The Activity was 97%.

What about the Activity [8] of the same molecule?
The Activity was 99%.

And the Activity [9]?
The Activity was 91%.

What about the Vz (Rattus norvegicus) of the same molecule?
Its Vz is 256.181 L/kg.

And the Activity [10]?
The Activity was 100%.

And the Activity [11]?
The Activity was 76%.

And the Activity (NCI-H1703)?
Its Activity is “inactive”.

What about the Activity [12] of the same molecule?
Its Activity is 93%.

And the Activity [13]?
The Activity was 90%.

What about the Activity [14] of the same molecule?
The Activity was 92%.

What about the inhibition [15] of the same molecule?
The inhibition was “Dose-dependent effect”.

What about the Activity [16] of the same molecule?
The Activity was 76%.

What about the Activity [17] of the same molecule?
The Activity was 100%.
